Data published in ChEMBL document CHEMBL3232847, “Discovery of 6-phenylpyrimido[4,5-b][1,4]oxazines as potent and selective acyl CoA:diacylglycerol acyltransferase 1 (DGAT1) inhibitors with in vivo efficacy in rodents” (J Med Chem, 2014).
Each block holds one molecule with its values, some of them ahead of it.

Assays:
[1] = target: T1, Diacylglycerol O-acyltransferase 1 (Homo sapiens, UniProt O75907); assay: Inhibition of human liver flag-tagged DGAT1 expressed in baculovirus infected insect cells after 2 hrs by SPA
T1 sequence (O75907 whole entry): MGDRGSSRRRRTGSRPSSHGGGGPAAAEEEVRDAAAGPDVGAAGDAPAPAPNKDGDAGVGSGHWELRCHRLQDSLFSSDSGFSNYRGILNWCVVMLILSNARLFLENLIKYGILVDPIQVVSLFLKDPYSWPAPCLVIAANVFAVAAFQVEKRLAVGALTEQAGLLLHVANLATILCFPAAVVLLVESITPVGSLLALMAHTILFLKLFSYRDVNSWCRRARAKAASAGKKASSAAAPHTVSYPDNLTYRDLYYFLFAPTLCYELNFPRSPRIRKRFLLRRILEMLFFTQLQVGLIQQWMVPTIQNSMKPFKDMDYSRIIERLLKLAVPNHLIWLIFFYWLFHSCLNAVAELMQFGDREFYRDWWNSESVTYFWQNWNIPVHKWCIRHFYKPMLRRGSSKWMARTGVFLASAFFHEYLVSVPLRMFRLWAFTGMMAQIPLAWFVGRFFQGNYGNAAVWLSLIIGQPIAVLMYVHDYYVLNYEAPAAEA

[2] = tested on: CHL (Chinese hamster lung cells); assay: Toxicity in CHL cells assessed as chromosomal aberration
Rattus norvegicus [3] = assay: Toxicity in Sprague-Dawley rat assessed as clinical pathology parameters at 100 to 500 mg/kg, po by 28-day multiple-dose toxicity study; format: organism-based; design: dose 100-500 mg/kg, route oral; conditions: in vivo
Outline: (§1)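 Sprague−Dawley rats were dosed po at 100 and 500 mg kg−1 day−1 for 28 days. Clinical pathology was assessed for treatment-related changes, including sebaceous gland atrophy.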

Cynomolgus monkey [4] = assay: Toxicity in cynomolgus monkey assessed as QTc interval prolongation at 1 mg/kg/day, po by 28-day multiple-dose toxicity study relative to control; format: organism-based, Macaca fascicularis; design: route oral; conditions: in vivo
Outline: (§2)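 Cynomolgus monkeys were dosed po at 1, 10 and 100 mg kg−1 day−1 for 28 days. Plasma ALT and AST were measured and QTc intervals were recorded, with eight monkeys in the 100 mg/kg group.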

Cytochrome P450 3A4 = Cytochrome P450 3A4 (Homo sapiens, UniProt P08684); assay: Inhibition of CYP3A4 (unknown origin) at 10 uM; format: ADME
Sequence of Cytochrome P450 3A4 (P08684 whole entry): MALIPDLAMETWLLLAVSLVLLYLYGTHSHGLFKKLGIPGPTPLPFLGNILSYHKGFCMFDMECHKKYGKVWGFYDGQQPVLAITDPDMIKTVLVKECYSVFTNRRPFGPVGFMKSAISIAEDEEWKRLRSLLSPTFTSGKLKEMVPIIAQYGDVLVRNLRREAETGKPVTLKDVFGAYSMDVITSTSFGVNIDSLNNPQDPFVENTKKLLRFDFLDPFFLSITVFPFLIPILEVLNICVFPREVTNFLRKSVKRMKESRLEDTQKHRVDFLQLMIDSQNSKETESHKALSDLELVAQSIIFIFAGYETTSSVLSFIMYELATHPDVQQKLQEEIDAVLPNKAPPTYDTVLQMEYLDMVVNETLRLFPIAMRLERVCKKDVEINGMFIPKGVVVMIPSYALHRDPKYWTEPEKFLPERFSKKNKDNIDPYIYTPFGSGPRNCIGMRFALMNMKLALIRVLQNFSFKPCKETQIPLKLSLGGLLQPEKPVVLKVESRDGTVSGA

[5] = Clearance in Sprague-Dawley rat at 1 mg/kg, iv; format: ADME, organism-based; design: dose 1 mg/kg, route intravenous; conditions: in vivo
Rattus norvegicus [6] = assay: Toxicity in Sprague-Dawley rat assessed as sebaceous gland atrophy at 100 to 500 mg/kg, po by 28-day multiple-dose toxicity study; format: organism-based; design: dose 100-500 mg/kg, route oral; conditions: in vivo; outline: as §1
Salmonella typhimurium = assay: Genotoxicity in Salmonella typhimurium; format: toxicity, organism-based; conditions: salmonella enterica subsp. enterica serovar typhimurium
Cytochrome P450 1A2 = target: T2, Cytochrome P450 1A2 (Homo sapiens, UniProt P05177); assay: Inhibition of CYP1A2 (unknown origin) at 10 uM; format: ADME
T2 sequence (P05177 whole entry): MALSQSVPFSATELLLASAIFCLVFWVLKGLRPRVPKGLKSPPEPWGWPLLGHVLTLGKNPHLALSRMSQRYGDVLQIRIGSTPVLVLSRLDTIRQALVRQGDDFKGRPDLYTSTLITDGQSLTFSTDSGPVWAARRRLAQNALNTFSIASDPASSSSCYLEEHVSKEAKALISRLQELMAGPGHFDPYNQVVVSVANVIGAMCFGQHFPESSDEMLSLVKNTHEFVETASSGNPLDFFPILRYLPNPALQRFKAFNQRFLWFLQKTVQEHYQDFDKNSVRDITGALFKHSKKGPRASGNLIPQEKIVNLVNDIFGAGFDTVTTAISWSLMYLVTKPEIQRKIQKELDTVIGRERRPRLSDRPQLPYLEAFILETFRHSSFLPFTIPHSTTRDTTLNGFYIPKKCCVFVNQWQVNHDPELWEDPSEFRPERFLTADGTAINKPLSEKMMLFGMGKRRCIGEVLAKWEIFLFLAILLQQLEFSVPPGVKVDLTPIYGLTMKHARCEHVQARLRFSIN

Cytochrome P450 2D6 = Cytochrome P450 2D6 (Homo sapiens, UniProt P10635); assay: Inhibition of CYP2D6 (unknown origin) at 10 uM; format: ADME
Sequence of Cytochrome P450 2D6 (P10635 whole entry): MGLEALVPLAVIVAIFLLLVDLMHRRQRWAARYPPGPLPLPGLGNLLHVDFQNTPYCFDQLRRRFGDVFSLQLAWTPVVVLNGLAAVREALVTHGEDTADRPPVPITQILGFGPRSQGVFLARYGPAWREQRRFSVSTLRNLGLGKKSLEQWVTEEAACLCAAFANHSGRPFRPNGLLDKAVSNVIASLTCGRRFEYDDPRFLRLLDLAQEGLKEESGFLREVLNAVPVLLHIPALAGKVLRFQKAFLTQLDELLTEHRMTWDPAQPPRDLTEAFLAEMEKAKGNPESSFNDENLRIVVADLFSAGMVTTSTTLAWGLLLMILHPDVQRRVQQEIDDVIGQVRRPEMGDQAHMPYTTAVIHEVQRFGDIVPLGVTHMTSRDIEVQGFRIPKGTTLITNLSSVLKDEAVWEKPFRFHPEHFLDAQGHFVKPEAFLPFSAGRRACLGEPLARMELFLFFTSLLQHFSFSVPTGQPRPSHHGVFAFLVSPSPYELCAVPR

Cynomolgus monkey [7] = assay: Toxicity in cynomolgus monkey assessed as QTc interval prolongation at 10 mg/kg/day, po by 28-day multiple-dose toxicity study relative to control; format: organism-based, Macaca fascicularis; design: route oral; conditions: in vivo; outline: as §2
Cytochrome P450 2C9 = Cytochrome P450 2C9 (Homo sapiens, UniProt P11712); assay: Inhibition of CYP2C9 (unknown origin) at 10 uM; format: ADME
Sequence of Cytochrome P450 2C9 (P11712 whole entry): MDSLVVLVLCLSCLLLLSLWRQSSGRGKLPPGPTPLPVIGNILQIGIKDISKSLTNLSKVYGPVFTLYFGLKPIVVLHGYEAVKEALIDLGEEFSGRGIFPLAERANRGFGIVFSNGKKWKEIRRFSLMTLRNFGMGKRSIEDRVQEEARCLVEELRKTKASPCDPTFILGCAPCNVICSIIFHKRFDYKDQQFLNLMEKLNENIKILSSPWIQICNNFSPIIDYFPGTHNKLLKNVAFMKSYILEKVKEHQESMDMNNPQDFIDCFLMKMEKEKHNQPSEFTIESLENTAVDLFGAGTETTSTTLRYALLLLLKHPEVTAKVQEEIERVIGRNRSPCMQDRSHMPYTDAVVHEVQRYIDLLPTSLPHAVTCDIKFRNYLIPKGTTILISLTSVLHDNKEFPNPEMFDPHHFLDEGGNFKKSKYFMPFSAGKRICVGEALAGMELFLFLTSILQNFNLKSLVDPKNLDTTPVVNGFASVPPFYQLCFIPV

Rattus norvegicus [8] = assay: Toxicity in Sprague-Dawley rat assessed as elevation of plasma AST level at 50 mg/kg, iv administered as single dose; format: organism-based; design: dose 50 mg/kg, route intravenous; conditions: in vivo
Rattus norvegicus [9] = assay: Toxicity in Sprague-Dawley rat assessed as elevation of plasma ALT level at 50 mg/kg, iv administered as single dose; format: organism-based; design: dose 50 mg/kg, route intravenous; conditions: in vivo

- inhibition (INH) (Cytochrome P450 3A4): Not Active
- clearance [5]: 3.5 mL/min/kg
- inhibition (INH) (Cytochrome P450 1A2): Not Active
- inhibition (INH) (Cytochrome P450 2D6): Not Active
- inhibition (INH) (Cytochrome P450 2C9): Not Active
Structure (SMILES): Cc1nc(N)c2c(n1)OC(C)(C)C(c1ccc([C@H]3CC[C@H](CC(=O)O)CC3)cc1)=N2
- Activity [2]: Toxic
- Activity (Rattus norvegicus [3]): Non-toxic
- Activity (Cynomolgus monkey [4]): Non-toxic
- Activity (Rattus norvegicus [6]): Toxic
- Activity (Salmonella typhimurium): Non-toxic
- Activity (Cynomolgus monkey [7]): Non-toxic

- clearance [5]: 1.33 mL/min/kg
Structure (SMILES): CC1(C)Oc2nc(C(F)(F)F)nc(N)c2N=C1c1ccc([C@H]2CC[C@H](CC(=O)O)CC2)cc1

- clearance [5]: 21.7 mL/min/kg
Structure (SMILES): CC1(C)Oc2ncnc(N)c2C=C1c1ccc2c(c1)CC[C@]21CC[C@@H](CC(=O)O)CC1

- clearance [5]: 23.3 mL/min/kg
Structure (SMILES): CC1(C)Oc2ncnc(N)c2C=C1c1ccc([C@H]2CC[C@H](CC(=O)O)CC2)cc1

The remaining lines, values behind:

Structure (SMILES): CN(C)c1ncnc2c1N=C(c1ccc(Br)cc1)CO2
- IC50 [1]: > 10 µM

Structure (SMILES): CN(C)c1nc(N)c2c(n1)OCC(c1ccc(Br)cc1)=N2
- IC50 [1]: > 10 µM

Structure (SMILES): Nc1nc(N)c2c(n1)OCC(c1ccc(Br)cc1)=N2
- IC50 [1]: > 10 µM

Structure (SMILES): Nc1nc(O)nc2c1N=C(c1ccc(Br)cc1)CO2
- IC50 [1]: > 10 µM

Structure (SMILES): CC1(C)Oc2nc(O)nc(N)c2N=C1c1ccc([C@H]2CC[C@H](CC(=O)O)CC2)cc1
- Activity (Rattus norvegicus [8]): Toxic
- Activity (Rattus norvegicus [9]): Toxic

Structure (SMILES): Nc1cccc2c1N=C(c1ccc(Br)cc1)CO2
- IC50 [1]: > 10 µM

Structure (SMILES): CNc1ncnc2c1N=C(c1ccc(Br)cc1)CO2
- IC50 [1]: > 10 µM
